Measurements: ChEMBL document CHEMBL4043167, “Identification of pyrazolopyrimidine arylsulfonamides as CC-chemokine receptor 4 (CCR4) antagonists” (Bioorg Med Chem, 2017)
In brackets after ≈: the same amount, converted by molar mass. Activity calls are given as the source filed them. The rule behind the calls is not given here.

Assays:
[1] = molecular target: T1, C-C chemokine receptor type 4 (Homo sapiens, UniProt P51679); assay: Antagonist activity at human recombinant CCR4 receptor expressed in CHO cell membranes by [35S]GTPgammaS binding assay; type: functional
T1 sequence (P51679 whole entry): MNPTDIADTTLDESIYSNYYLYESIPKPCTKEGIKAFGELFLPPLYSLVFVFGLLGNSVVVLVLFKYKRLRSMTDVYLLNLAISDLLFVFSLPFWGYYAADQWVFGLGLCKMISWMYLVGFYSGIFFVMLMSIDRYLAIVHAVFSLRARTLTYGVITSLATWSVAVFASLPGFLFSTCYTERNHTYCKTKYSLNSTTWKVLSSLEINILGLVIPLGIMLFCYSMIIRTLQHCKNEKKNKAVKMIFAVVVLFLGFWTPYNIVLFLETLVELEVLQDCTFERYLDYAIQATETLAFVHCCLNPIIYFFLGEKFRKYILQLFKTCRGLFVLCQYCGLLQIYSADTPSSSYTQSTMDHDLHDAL

[2] = Lipophilicity, log D of the compound by chromatographic analysis; type: physicochemical
Procedure, shortened: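 Chromatographic logD measured at pH 7.4 (chromlogD7.4).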

[3] = Kinetic solubility of the compound by chemiluminescent nitrogen detection assay; type: physicochemical; conditions: read-out: Kinetic_solubility
[4] = molecular target: T2, C-C chemokine receptor type 4 (Homo sapiens) (UniProt P51679); assay: (§1) Antagonist activity at CCR4 receptor in human whole blood assessed as F-actin polymerization after 30 mins by FACS-based flow cytometric analysis
T2 sequence (whole entry): T1 sequence (P51679 whole entry)

albumin = albumin (Homo sapiens, UniProt P02768); assay: Binding affinity to HSA; type: ADME; conditions: human serum albumin (HSA), read-out: PB (converted)
[5] = Oral bioavailability in Sprague Dawley (crl:CD(SD)) rat at 1 mg/kg by LCMS/MS method; type: ADME, organism-based; conditions: in vivo
Procedure, shortened: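 Rat given an oral dose of 1 mg/kg, with a 1 mg/kg IV dose for comparison; oral bioavailability calculated.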

Rattus norvegicus = assay: Clearance in Sprague Dawley (crl:CD(SD)) rat at 1 mg/kg, iv by LCMS/MS method; type: ADME, organism-based; conditions: in vivo
Procedure, shortened: (§2)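 Rat given a single IV dose of 1 mg/kg; blood clearance, half-life and volume of distribution derived from the IV profile.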

[6] = Volume of distribution at steady state in Sprague Dawley (crl:CD(SD)) rat at 1 mg/kg, iv by LCMS/MS method; type: ADME, organism-based; conditions: in vivo, read-out: Vdss; procedure, shortened: as §2
[7] = Half life in Sprague Dawley (crl:CD(SD)) rat at 1 mg/kg, iv by LCMS/MS method; type: ADME, organism-based; conditions: in vivo; procedure, shortened: as §2
[8] = molecular target: T1, C-C chemokine receptor type 4; assay: as §1; conditions: read-out: pA2 (converted)
[9] = Clearance in rat microsomes; type: ADME, Microsome
[10] = Clearance in dog microsomes; type: ADME, Canis lupus familiaris, Microsome
[11] = Clearance in human microsomes; type: ADME, Microsome
[12] = Oral bioavailability in Beagle dog at 1 mg/kg by LCMS/MS method; type: ADME, organism-based, Canis lupus familiaris; conditions: in vivo
[13] = Volume of distribution at steady state in Beagle dog at 1 mg/kg by LCMS/MS method; type: ADME, organism-based, Canis lupus familiaris; conditions: in vivo, read-out: Vdss
[14] = Half life in Beagle dog at 1 mg/kg by LCMS/MS method; type: ADME, organism-based, Canis lupus familiaris; conditions: in vivo
Canis familiaris = assay: Clearance in Beagle dog at 0.5 mg/kg by LCMS/MS method; conditions: in vivo

Chain of albumin (P02768 whole entry): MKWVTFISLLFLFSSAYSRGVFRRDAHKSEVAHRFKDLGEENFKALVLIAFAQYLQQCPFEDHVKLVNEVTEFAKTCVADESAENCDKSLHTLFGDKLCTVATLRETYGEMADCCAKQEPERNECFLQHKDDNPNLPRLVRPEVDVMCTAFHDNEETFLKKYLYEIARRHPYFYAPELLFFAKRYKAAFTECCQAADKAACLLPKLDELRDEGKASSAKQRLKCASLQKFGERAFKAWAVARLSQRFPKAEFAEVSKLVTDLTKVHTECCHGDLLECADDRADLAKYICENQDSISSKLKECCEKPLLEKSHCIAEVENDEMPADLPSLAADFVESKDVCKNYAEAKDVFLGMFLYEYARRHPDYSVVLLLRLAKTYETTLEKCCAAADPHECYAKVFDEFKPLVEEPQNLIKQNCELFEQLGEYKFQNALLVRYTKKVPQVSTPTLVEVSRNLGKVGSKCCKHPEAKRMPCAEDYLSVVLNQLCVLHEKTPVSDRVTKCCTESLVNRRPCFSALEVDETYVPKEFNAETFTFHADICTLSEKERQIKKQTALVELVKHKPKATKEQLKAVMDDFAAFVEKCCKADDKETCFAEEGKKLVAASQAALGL

| Compound | IC50 [1] [nM] | chromatographic logD [2] | solubility kinetic [3] [µM] | also measured |
| --- | --- | --- | --- | --- |
| O=S(=O)(Nc1ncnc2[nH]nc(O)c12)c1cccc(Cl)c1Cl | 15800 | 0.8 | ≥ 234 | – |
| COc1nn(C)c2nc(NC3COC3)nc(NS(=O)(=O)c3cccc(Cl)c3Cl)c12 | 10000 | 2.2 | ≥ 712 | – |
| COc1nn(C)c2cccc(NS(=O)(=O)c3cccc(Cl)c3Cl)c12 | 794 | 6.5 | 80 (≈ 30.9 µg/mL) | – |
| CCn1[nH]c2ncnc(NS(=O)(=O)c3cccc(Cl)c3Cl)c2c1=O | > 31600 | 1.2 | ≥ 383 | – |
| Cn1ncc2c(NS(=O)(=O)c3cccc(Cl)c3Cl)ncnc21 | 1260 | 1.7 | 476 (≈ 171 µg/mL) | – |
| CNC(=O)Cn1nc(OC)c2c(NS(=O)(=O)c3cccc(Cl)c3Cl)ncnc21 | 631 | 1.3 | ≥ 509 | – |
| Cn1nc(NS(=O)(=O)c2cccc(Cl)c2Cl)c2ccccc21 | 2000 | 4.6 | 124 (≈ 44.2 µg/mL) | – |
| COCCNc1nc(NS(=O)(=O)c2cccc(Cl)c2Cl)c2c(OC)nn(C)c2n1 | 7940 | 3.3 | ≥ 441 | – |
| COc1n[nH]c2ncnc(NS(=O)(=O)c3cccc(Cl)c3Cl)c12 | 158 | 1.8 | 402 (≈ 150 µg/mL) | – |
| COc1nn(C)c2nc(C)nc(NS(=O)(=O)c3cccc(Cl)c3Cl)c12 | 631 | 3.4 | ≥ 557 | – |
| COc1nn(CC(N)=O)c2ncnc(NS(=O)(=O)c3cccc(Cl)c3Cl)c12 | 501 | 1.1 | ≥ 490 | – |
| COc1nn(C2COC2)c2ncnc(NS(=O)(=O)c3cccc(Cl)c3Cl)c12 | 251 | 2.1 | 142 (≈ 61.1 µg/mL) | – |
| COc1nn(C)c2nc(NC(C)C)nc(NS(=O)(=O)c3cccc(Cl)c3Cl)c12 | 3160 | 5.2 | ≥ 551 | – |
| COc1ccc2c(cnn2C)c1NS(=O)(=O)c1cccc(Cl)c1Cl | 10000 | 5 | 175 (≈ 67.6 µg/mL) | – |
| COCCn1nc(OC)c2c(NS(=O)(=O)c3cccc(Cl)c3Cl)ncnc21 | 316 | 2.6 | ≥ 442 | – |
| CCOc1n[nH]c2ncnc(NS(=O)(=O)c3cccc(Cl)c3Cl)c12 | 794 | 2.3 | ≥ 438 | – |

| Compound | IC50 [1] [nM] | chromatographic logD [2] | solubility kinetic [3] [µM] | also measured |
| --- | --- | --- | --- | --- |
| COc1ccc(COc2nc(Br)cnc2NS(=O)(=O)c2ccc(C)cc2)cc1OCCN(C)C | – | 3.1 | 309 (≈ 170 µg/mL) | – |
| COc1cccc2c1c(NS(=O)(=O)c1cccc(Cl)c1Cl)nn2C | – | – | 288 (≈ 111 µg/mL) | pA2 [4]: inactive; fraction unbound (albumin): 0.023; bioavailability [5]: 24%; clearance (Rattus norvegicus): 17 mL/min/kg; Vd [6]: 0.5 L/kg; half-life [7]: 72 min |
| CCNc1nc(NS(=O)(=O)c2cccc(Cl)c2Cl)c2c(OC)nn(C)c2n1 | 251 | 4.2 | 219 (≈ 94.5 µg/mL) | – |
| COc1nn(C)c2ncnc(NS(=O)(=O)c3ccc(Cl)s3)c12 | 79.4 | 1.6 | ≥ 538 | Kb [8]: > 6.31 µM; fraction unbound (albumin): 0.023 |
| COc1nn(C)c2ncnc(NS(=O)(=O)c3cccc(Cl)c3Cl)c12 | 63.1 | 2.4 | ≥ 581 | CL [9]: 0.58 mL/min/g; CL [10]: 0.65 mL/min/g; CL [11]: < 0.53 mL/min/g; Kb [8]: > 6.31 µM; fraction unbound (albumin): 0.015; bioavailability [5]: 62%; clearance (Rattus norvegicus): 2 mL/min/kg; Vd [6]: 0.3 L/kg; half-life [7]: 114 min; bioavailability [12]: 100%; Vd [13]: 0.3 L/kg; half-life [14]: 36 min; clearance (Canis familiaris): 4 mL/min/kg |
| COc1nn(C)c2nc(N)nc(NS(=O)(=O)c3cccc(Cl)c3Cl)c12 | 316 | 2.4 | ≥ 649 | – |
| Cn1ncc2c(NS(=O)(=O)c3cccc(Cl)c3Cl)cccc21 | 3160 | 3.2 | 170 (≈ 60.6 µg/mL) | – |
| COc1nn(C)c2nc(N(C)C)nc(NS(=O)(=O)c3cccc(Cl)c3Cl)c12 | 631 | 4 | ≥ 626 | – |
| COc1nn(CCN(C)C)c2ncnc(NS(=O)(=O)c3cccc(Cl)c3Cl)c12 | 3980 | 1.6 | 358 (≈ 159 µg/mL) | – |
| COCCOc1nn(C)c2ncnc(NS(=O)(=O)c3cccc(Cl)c3Cl)c12 | 794 | 2.3 | ≥ 463 | – |
| COc1nn(C(C)C)c2ncnc(NS(=O)(=O)c3cccc(Cl)c3Cl)c12 | 251 | 4.5 | 404 (≈ 168 µg/mL) | – |
| COc1nn(CC(=O)O)c2ncnc(NS(=O)(=O)c3cccc(Cl)c3Cl)c12 | 200 | 0.8 | ≥ 483 | – |
| COc1nc(NS(=O)(=O)c2cccc(Cl)c2Cl)c2c(OC)nn(C)c2n1 | 794 | 1.9 | 148 (≈ 61.9 µg/mL) | – |
| Cn1ncc2c(NS(=O)(=O)c3cccc(Cl)c3Cl)ccnc21 | 12600 | 1.7 | ≥ 310 | – |
| CNc1nc(NS(=O)(=O)c2cccc(Cl)c2Cl)c2c(OC)nn(C)c2n1 | 79.4 | 3.2 | 376 (≈ 157 µg/mL) | – |
| COc1nn(C)c2nc(NCCN(C)C)nc(NS(=O)(=O)c3cccc(Cl)c3Cl)c12 | > 31600 | 1.4 | ≥ 444 | – |
